{"source": "paper PMC2688442", "about": "(Analytical biochemistry, 2009)", "key": {"[1]": {"system": "nNOS over eNOS in rat tissue", "conditions": "cited from earlier work"}, "nNOS in 293T/nNOS cells": {"system": "nNOS in 293T/nNOS cells", "assay": "Activation of nNOS in 293T/nNOS cells by A23187", "type": "cell-based, rat", "conditions": "A23187 5 μM, after the 8 h-incubation, deduced from Fig. 1C", "procedure,_shortened": "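HEK 293T cells stably transfected with rat nNOS cDNA (lipofection, Geneticin 0.8 mg/ml selection, single-cell cloning, highest-expressing clone), maintained in DMEM with 0.4 mg/ml Geneticin. At ~80% confluence, cells were exposed to 5 μM A23187 or left untreated, alongside WT 293T cells ± A23187. Nitrite in the culture medium was measured by Griess reagent at different times.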"}, "293T/nNOS cells": {"system": "293T/nNOS cells", "type": "cell-based", "conditions": "for Cell health after treatment: 293T/nNOS cells during the period of A23187 stimulation; for Cytotoxicity: by visual inspection under a microscope; for Inhibition of cell growth: experimental conditions of the inhibition assay"}, "nNOS over eNOS": {"system": "nNOS over eNOS", "conditions": "cited from earlier work"}}, "data": [{"smiles": "CSC(N)=NCCC[C@H](N)C(=O)O", "note": "[Me-TC, S-methyl-L-thiocitrulline]", "values": [{"measurement": "Inhibition of nNOS over eNOS in rat tissue (in words)", "setting": "[1]", "result": "better than Et-TC"}]}, {"smiles": "CNc1ccc2oc(C[C@H]3O[C@@]4(CC[C@H]3C)O[C@H]([C@H](C)C(=O)c3ccc[nH]3)[C@H](C)C[C@H]4C)nc2c1C(=O)O", "note": "[A23187]", "values": [{"measurement": "Nitrite concentration", "setting": "nNOS in 293T/nNOS cells", "result": "~ 18 μM"}, {"measurement": "Cell death with A23187 stimulation", "setting": "293T/nNOS cells; 293T/nNOS cells, after 10 h with A23187", "result": "no obvious cell death"}]}, {"smiles": "N=C(NCCC[C@H](N)C(=O)O)N[N+](=O)[O-]", "note": "[NNA, N^ω-Nitro-L-arginine]", "values": [{"measurement": "Cell health after treatment", "setting": "293T/nNOS cells", "result": "remained healthy"}, {"measurement": "Cell death", "setting": "293T/nNOS cells; 293T/nNOS cells under the experimental conditions of the inhibition assay", "result": "No cell death was observed"}]}, {"smiles": "Cc1cc(N)nc(CC2CNCC2NCCNCCc2cccc(F)c2)c1", "note": "(centres unmarked) [compound 3, N-[4-(6-amino-4-methylpyridin-2-ylmethyl)pyrrolidin-3-yl]-N′-(3-fluorophenylethyl) ethane-1,2-diamine]", "values": [{"measurement": "Cytotoxicity", "setting": "293T/nNOS cells; 293T/nNOS cells", "result": "no obvious cytotoxicity"}, {"measurement": "Inhibition of cell growth", "setting": "293T/nNOS cells; 293T/nNOS cells", "result": "Neither compound 3 nor AR-R17477 inhibited cell growth"}]}, {"smiles": "CCSC(N)=NCCC[C@H](N)C(=O)O", "note": "[Et-TC, S-ethyl-L-thiocitrulline]", "values": [{"measurement": "Selectivity in vitro for nNOS inhibition over eNOS (in words)", "setting": "nNOS over eNOS", "result": "more selective"}]}, {"smiles": "N=C(Nc1ccc(CCNCc2cccc(Cl)c2)cc1)c1cccs1", "note": "[AR-R17477]", "values": [{"measurement": "Cell health after treatment", "setting": "293T/nNOS cells", "result": "remained healthy"}, {"measurement": "Cytotoxicity", "setting": "293T/nNOS cells; 293T/nNOS cells", "result": "no obvious cytotoxicity"}, {"measurement": "Inhibition of cell growth", "setting": "293T/nNOS cells; 293T/nNOS cells", "result": "Neither compound 3 nor AR-R17477 inhibited cell growth"}]}]}
